The nature of data set [1]: Lethal dose in mouse, in groups of ten. In kind it is toxicity, organism-based. As to conditions: in vivo.
Data set [2] is filed under the species Mus musculus. The data set can be described thus: Evaluated for antagonism of reserpine induced hypothermia. In kind it is functional. An outline of the steps:
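Male HLa (ICR) BR mice, 18-24 g, in groups of eight; reserpine 5 mg/kg ip given 2 h before oral test compound as aqueous solution. Rectal temperature taken hourly; 1-4-h hypothermia assessed by analysis of variance.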

Data set [3] is filed under the species Mus musculus. Briefly: Righting ability was determined in mice after rapid rolling (aroused). In kind it is functional. The gist of the method: (§1)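 Male Simonsen (ICR) fBR mice, 18-24 g, groups of ten, dosed with aqueous compound. Righting ability checked before (unaroused) and after (aroused) rapid rolling in the hand; ED50 by Litchfield-Wilcoxon method.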

Data set [4] can be described thus: HPLC capacity factor (k'). In kind it is ADME.
The species entered for data set [5] is Mus musculus. The data set can be described thus: Compound was evaluated for maximal electroshock antagonism (MES) against mice. In kind it is functional. The gist of the method:
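Male HLa (ICR) BR mice, groups of eight to ten, dosed ip (aqueous solution) 15 min before transcorneal electroshock (50 mA, 0.2 s). End point: abolition of tonic hind-limb extension; quantal ED50 by Litchfield-Wilcoxon.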
In general terms: In the maximal electroshock model the usual endpoint is tonic extension of the hind limbs.

The species named for data set [6] is Mus musculus. Briefly: Righting ability was determined in mice before rapid rolling (unaroused);. Format: functional. An outline of the steps: as §1
The species entered for data set [7] is Mus musculus. The data set can be described thus: Mouse behavior activity was determined; D=-Depressant. Format: functional, organism-based. The gist of the method: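 Male Simonsen (ICR) fBR mice, 18-24 g, groups of three, given 3, 10, 30, 100, 300 or 1000 mg/kg ip as aqueous solution and observed for behavioral profile; deaths followed up to 7 days.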

The LD50 is the dose expected to kill half of the subjects tested. A lower LD50 goes with a more toxic substance. For orientation: ED50 means the dose at which the effect has come halfway, by size or by number of responders. A low value points to an effect at a small dose.

On to `COC(=O)NC1=NC(c2ccccc2C)CN1` (configuration not stated), for which the LD50 in data set [1] was 300 mg/kg. Also, in data set [2], the HYPO was >20 mg/kg. Moreover, the Loss of righting reflex in data set [3] was determined as 172 mg/kg; in data set [6], 144 mg/kg. Besides, the “Log k'” value in data set [4] worked out at 0.16. In addition, in data set [5], the ED50 was determined as 55 mg/kg. Besides, the Mouse behavior activity result in data set [7] was “Depressant”.

These data come from ChEMBL document CHEMBL1122650, “Synthesis and central nervous system properties of 2-[(alkoxycarbonyl)amino]-4(5)-phenyl-2-imidazolines” (J Med Chem, 1984).
